Series [1] relates to RAW264.7. As to the kind of experiment: Cytotoxicity against mouse RAW264.7 cells assessed as reduction in cell viability incubated for 24 hrs in presence of LPS by MTT assay. The following applies: RAW264.7, 24 h. In kind it is cell-based. (Tetrazolium dyes change colour on reduction, which living cells bring about.)
The subject of series [2] is Rattus norvegicus. Description: Antiarthritic activity in Sprague-Dawley rat model of arthritis assessed as reduction in CFA-induced inflammatory cell infiltration at 20 mg/kg, ig administered daily for 28 days starting from 14 days post-immunization and measured every 3 days by H and E staining based histopathological analysis. In kind it is functional, organism-based. The settings on record: time 28.0 day. Summed up:
(§1)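 AA rats (male SD, CFA intradermal into right hind paw) dosed intragastrically once daily at 20 or 40 mg/kg from day 14 to day 28. Killed after 29 days. Ankle joints fixed in 4% neutral buffered paraformaldehyde, decalcified in 10% EDTA, sectioned and H&E stained. Scored for synovial hyperplasia, inflammatory cell infiltration and cartilage destruction.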

Series [3] relates to RAW264.7. As to the kind of experiment: Cytotoxicity against mouse RAW264.7 cells assessed as reduction in cell viability at 20 uM incubated for 24 hrs by MTT assay. The following applies: raw264.7, 24 h. It is filed as cell-based. A digest of the protocol:
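RAW264.7 cells (1 × 10^4/well, used 24 h after seeding) exposed to 20 µM for 24 h. MTT (5 mg/mL stock) added for 4 h, supernatant removed, crystals dissolved in DMSO with 10–15 min shaking, absorbance at 492 nm.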

Series [4] has as its system Rattus norvegicus. As to the kind of experiment: Antiarthritic activity in Sprague-Dawley rat model of arthritis assessed as reduction in CFA-induced cartilage destruction at 40 mg/kg, ig […] and measured every 3 days by H and E staining based histopathological analysis. In kind it is functional, organism-based.
Series [5] deals with Rattus norvegicus. As to the kind of experiment: Antiarthritic activity in Sprague-Dawley rat model of arthritis assessed as reduction in CFA-induced synovial hyperplasia at 20 mg/kg, ig administered daily for 28 days starting from 14 days post-immunization and measured every 3 days by H and E staining based histopathological analysis. It is filed as functional, organism-based. The settings on record: time 28.0 day. Summed up:
as §1

In series [6] the test system is RAW264.7. Description: Antiinflammatory activity in mouse RAW264.7 cells assessed as inhibition of LPS-induced nitric oxide production preincubated for 1 hr followed by LPS stimulation and measured after 24 hrs by Griess reagent-based assay. It is filed as functional, cell-based. On the technique in general: Nitrite, measured by Griess reagent, commonly stands in for NO production.

Series [7] relates to RAW264.7. Description: Inhibition of NF-kappaB activation in mouse RAW264.7 cells assessed as reduction in LPS-induced IkappaB protein degradation at 0.5 to 2 uM preincubated for 1 hr followed by LPS stimulation and measured after 30 mins by Western blotting analysis. It is filed as cell-based. The settings on record: dose 0.5-2 µM, time 90.0 min. A digest of the protocol:
(§2)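 Pretreatment 1 h with 0.5–2 µM, then LPS 0.5 µg/mL for 30 min. p-IκB, IκB, p-p65, p65, ERK, JNK, p38 and their phosphorylated forms, plus β-actin, detected by Western blot (RIPA lysis, SDS-PAGE, PVDF, primary 16 h at 4 °C, HRP secondary 1:5000, ECL).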
A general note: Immunoblotting shows a protein as a band on a membrane.

The test system of series [8] is RAW264.7. Description: Anti-inflammatory activity in mouse RAW264.7 cells assessed as inhibition of LPS-induced COX-2 protein expression preincubated for 1 hr followed by LPS stimulation and measured after 24 hrs by Western blot analysis. It is filed as functional, cell-based. The settings on record: dose 0.5-2 µM, time 25.0 hrs. Summed up:
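Cells pretreated 1 h with 0.5, 1, 2 µM, then LPS 0.5 µg/mL for 24 h. iNOS, COX-2 and β-actin detected by Western blot (RIPA lysis, PVDF, primary 16 h at 4 °C, HRP secondary, ECL). Blots representative of three separate experiments.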

Series [9] relates to RAW264.7. As to the kind of experiment: Inhibition of LPS-induced ROS generation in mouse RAW264.7 cells at 0.5 to 2 uM preincubated for 1 hr followed by LPS stimulation and measured after 6 hrs by DCFH-DA staining based flow cytometry analysis. The following applies: dose 0.5-2 µM, time 7.0 hrs. In kind it is functional, cell-based. Summed up: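 RAW264.7 cells (1.5 × 10^6/well, grown 24 h) pretreated 1 h with 0.5, 1, 2 µM, then LPS 0.5 µg/mL for 6 h. Loaded with DCFH-DA 30 min at 37 °C, washed three times with cold serum-free medium or PBS. Intracellular ROS read by flow cytometry.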

Series [10] relates to RAW264.7. Description: Activation of Nrf2/HO-1 signalling pathway in mouse RAW264.7 cells assessed as increase in Nrf2 nuclear translocation at 0.5 to 2 uM preincubated for 1 hr followed by LPS stimulation and measured after 6 hrs by DAPI staining based fluorescence microscopic analysis. It is filed as cell-based. The following applies: filed as activator, dose 0.5-2 µM, time 7.0 hrs. Summed up: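 Cells grown on glass coverslips, treated 1 h, then LPS 0.5 µg/mL for 6 h. Fixed in 4% paraformaldehyde 20 min at room temperature, blocked 1 h in TBS with 0.1% Triton X-100 and 5% BSA. Stained with anti-Nrf2 and FITC anti-rabbit IgG, nuclei with DAPI. Imaged by inverted fluorescence microscope.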

Series [11] has as its system RAW264.7. As to the kind of experiment: Activation of Nrf2/HO-1 signalling pathway in mouse RAW264.7 cells assessed as increase in nuclear Nrf2 protein expression at 0.5 to 2 uM preincubated for 1 hr followed by LPS stimulation and measured after 24 hrs by Western blotting analysis. In kind it is cell-based. The following applies: filed as activator, dose 0.5-2 µM, time 25.0 hrs. Summed up:
(§3)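 RAW264.7 cells (2 × 10^6/well, grown 24 h) pretreated 1 h with 0.5, 1, 2 µM, then LPS 0.5 µg/mL for 24 h. Lysed in RIPA with PMSF and phosphatase inhibitors, SDS-PAGE, PVDF transfer. Primary antibodies (anti-Nrf2 or anti-HO-1) 16 h at 4 °C, HRP secondary 1:5000 1 h at room temperature, ECL detection. β-actin used for normalization.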

Series [12] deals with RAW264.7. As to the kind of experiment: Inhibition of MAPK signalling activation in mouse RAW264.7 cells assessed as reduction in LPS-induced JNK phosphorylation at 0.5 to 2 uM preincubated for 1 hr followed by LPS stimulation by Western blotting analysis. In kind it is cell-based. The following applies: dose 0.5-2 µM, TDE = time-dependent effect. Summed up: as §2
Series [13] concerns RAW264.7. As to the kind of experiment: Inhibition of NF-kappaB activation in mouse RAW264.7 cells assessed as reduction in LPS-induced p65 phosphorylation at 0.5 to 2 uM preincubated for 1 hr followed by LPS stimulation and measured after 30 mins by Western blotting analysis. In kind it is cell-based. The settings on record: dose 0.5-2 µM, time 90.0 min. Summed up: as §2
Series [14] concerns RAW264.7. Description: Activation of Nrf2/HO-1 signalling pathway in mouse RAW264.7 cells assessed as increase in HO-1 protein expression at 0.5 to 2 uM preincubated for 1 hr followed by LPS stimulation and measured after 24 hrs by Western blotting analysis. It is filed as cell-based. The settings on record: filed as activator, dose 0.5-2 µM, time 25.0 hrs. A digest of the protocol:
as §3

Series [15] has as its system RAW264.7. Description: Cytotoxicity against mouse RAW264.7 cells assessed as reduction in cell viability incubated for 24 hrs in absence of LPS by MTT assay. The following applies: RAW264.7, 24 h. In kind it is cell-based.
Series [16] deals with RAW264.7. Description: Activation of Nrf2/HO-1 signalling pathway in mouse RAW264.7 cells assessed as inhibition of LPS-induced NO production at 2 uM preincubated for 1 hr in presence of NAC followed by LPS stimulation and measured after 24 hrs by Griess reagent-based assay. It is filed as cell-based. The following applies: time 25.0 hrs. Summed up: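 Cells pretreated 1 h with or without NAC 5 mM alongside 2 µM compound, then LPS 0.5 µg/mL for 24 h. Medium NO measured by Griess reagent. Means ± SD of three independent experiments.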

In series [17] the test system is RAW264.7. As to the kind of experiment: Inhibition of MAPK signalling activation in mouse RAW264.7 cells assessed as reduction in LPS-induced p38 phosphorylation at 0.5 to 2 uM preincubated for 1 hr followed by LPS stimulation by Western blotting analysis. It is filed as cell-based. The settings on record: dose 0.5-2 µM, TDE = time-dependent effect. Summed up: as §2

Each structure is given as a SMILES string. Active and inactive are the calls of the source. No cut-off for these calls is given here.

For orientation: IC50 means the concentration that inhibits the measured activity by half.

For `COc1cc(OC)c2c(c1)C(C(O)c1ccc(OCc3ccc(F)cc3)cc1)OC2=O` (configuration not stated), the IC50 is > 40 µM in series [1], 760 nM in series [6] and > 40 µM in [15]. In addition, the outcome in series [2], in series [4], in series [5], in series [10], in series [11] and in [14] was Active. Further, the Activity result in [3] is listed as “Non-Toxic”. The inhibition entry in [7] and in [13] was “Active” in each case. In addition, the inhibition result is “Dose-dependent effect” in series [8], “Tde” in series [12] and “Tde” in [17]. In addition, the inhibition result in [9] is “inactive”. For the same compound, the result in series [16] was inactive.

The values above are taken from ChEMBL document CHEMBL4765431, “Novel phthalide derivatives: Synthesis and anti-inflammatory activity in vitro and in vivo” (Eur J Med Chem, 2020).
